This passage reports Activity, IC50 and inhibition in vivo results from ChEMBL document CHEMBL1152595, “Synthesis and biological evaluation of 2,3,4-triarylbenzopyran derivatives as SERM and therapeutic agent for breast cancer” (Bioorg Med Chem, 2009).

The test system of assay [1] is Rattus norvegicus. Put plainly: Estrogenic agonistic activity in bilaterally ovariectomized Sprague-Dawley rat assessed as uterine weight gain at 10 mg/kg, po once daily for three days measured on day 31 of age. The assay is classed as functional. Summed up: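 Immature rats dosed orally once daily for three consecutive days; vehicle-only group as control. Autopsy 24 h after last dose on day 31 of age: vaginal smear taken, uterus excised, blotted and weighed fresh. Vaginal opening, vaginal epithelial cornification and uterine weight increase scored; gain expressed as percent of vehicle control; means ± SEM, at least six per group.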

The test system of a further assay is HEK293. Kind of assay: Antiproliferative activity against human HEK293 cells after 48 hrs by MTT assay. The following applies: HEK293, 48 h. The assay is classed as cell-based. Summed up:
(§1)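 MTT assay: cells seeded at 1 × 10^4 per well in DMEM with 10% FBS, left 24 h at 37 °C in CO2; compounds diluted in medium added alongside vehicle control for 48 h; MTT (5 mg/mL) added for 4 h, formazan dissolved in DMSO, absorbance read at 540 nm; IC50 in µM.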
For orientation: Tetrazolium assays rely on reduction of a dye to a coloured formazan, in cell work by metabolically active cells.

Another assay deals with MCF7. Put plainly: Antiproliferative activity against human MCF7 cells after 48 hrs by MTT assay. The assay is classed as functional, cell-based. The following applies: for IC50: mcf7; for pIC50: Homo sapiens, MCF7, 48 h, read-out: IC50. Summed up: as §1
The subject of a further assay is MDA-MB-231. Kind of assay: Antiproliferative activity against human MDA-MB-231 cells after 48 hrs by MTT assay. The assay is classed as functional, cell-based. The following applies: for IC50: mda-mb-231; for pIC50: Homo sapiens, MDA-MB-231, 48 h, read-out: IC50. Summed up:
as §1

Assay [2] relates to Rattus norvegicus. Kind of assay: Estrogenic antagonistic activity in bilaterally ovariectomized Sprague-Dawley rat assessed as inhibition of ethynylesterol-induced uterine weight at 10 mg/kg, po once daily for 3 days measured on day 31 of age. The assay is classed as functional. Summed up: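 Antagonism read as uterine fresh weight in rats given compound orally at 10 mg/kg/day alongside 17α-ethynylestradiol (0.02 mg/kg/day); inhibition expressed relative to the ethynylestradiol-only group; means ± SEM, at least six animals per group.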

Structures are written as SMILES. pIC50: −log10 of the molar value.

One may read the pIC50 as the IC50 on a negative log10 scale, so that one unit is a factor of ten. For orientation: inhibition in vivo means the change of the read-out against control, counted positive when it falls. As for `CC(=O)Oc1ccc([C@@H]2Oc3ccccc3[C@H](c3ccc(O)cc3)[C@H]2c2ccccc2)cc1`, in the assay with Rattus norvegicus [1], the Activity was 105.18%. The compound also showed a pIC50 in the assay on HEK293 below 4.00. For the same compound, the IC50 entry in the assay on MCF7 and with MDA-MB-231 was “Not Active” in each case. Further, in the assay with Rattus norvegicus [2], the inhibition in vivo at 10 mg/kg came to 4.2%.

In the case of `CC(=O)Oc1ccc([C@@H]2Oc3ccccc3[C@H](c3ccc(OCCCN(C)C)cc3)[C@H]2c2ccccc2)cc1`, the Activity in the assay with Rattus norvegicus [1] is given as 117.2%. Further, the pIC50 is 4.85 in the assay with HEK293, 4.96 in the assay on MCF7 and 5.25 in the assay on MDA-MB-231. In the assay with Rattus norvegicus [2], the inhibition in vivo at 10 mg/kg stood at 58.4%.

Take `CC(=O)Oc1ccc([C@@H]2Oc3ccccc3[C@H](c3ccc(OCCN(C(C)C)C(C)C)cc3)[C@H]2c2ccccc2)cc1`: the Activity with Rattus norvegicus [1] turned out to be 146.6%. Also, the IC50 entry with MCF7 and with MDA-MB-231 was “Not Active” throughout. Further, the inhibition in vivo at 10 mg/kg in the assay on Rattus norvegicus [2] turned out to be 73.9%.

For `Oc1ccc([C@@H]2Oc3ccccc3[C@H](c3ccc(OCCN4CCCC4)cc3)[C@H]2c2ccccc2)cc1`, the Activity in the assay on Rattus norvegicus [1] came to 11.25%. For the same compound, the pIC50 in the assay on HEK293 was 4.44; with MCF7 it was 4.74; in the assay on MDA-MB-231, 4.75. Moreover, the inhibition in vivo at 10 mg/kg with Rattus norvegicus [2] was found to be 69.2%.

`CCN(CC)CCOc1ccc([C@H]2c3ccccc3O[C@@H](c3ccc(OC(C)=O)cc3)[C@@H]2c2ccccc2)cc1`: in the assay with Rattus norvegicus [1], the Activity is listed as 41.2%. Further, the pIC50 was 4.79 in the assay on HEK293 and 4.93 with MCF7. Moreover, in the assay on MDA-MB-231, the IC50 entry is “Not Active”. In addition, the inhibition in vivo at 10 mg/kg with Rattus norvegicus [2] amounted to 59.3%.

For `O=C1c2ccccc2O[C@@H](c2ccc(OCCN3CCCC3)cc2)[C@@H]1c1ccccc1`, in the assay with Rattus norvegicus [1], the Activity stood at 13.17%. This compound gave a pIC50 in the assay with HEK293 of 4.47. The IC50 entry in the assay with MCF7 and in the assay with MDA-MB-231 was “Not Active” throughout. Further, the inhibition in vivo at 10 mg/kg with Rattus norvegicus [2] worked out at 45.4%.

`Oc1ccc([C@@H]2Oc3ccccc3[C@H](c3ccc(OCCN4CCCCC4)cc3)[C@H]2c2ccccc2)cc1`: the Activity with Rattus norvegicus [1] was 28.2%. The pIC50 was 4.42 with HEK293, 5.11 in the assay with MCF7 and 5.06 in the assay on MDA-MB-231. The inhibition in vivo at 10 mg/kg with Rattus norvegicus [2] came to 51.5%.

With `OC1c2ccccc2O[C@@H](c2ccc(OCCN3CCCC3)cc2)[C@@H]1c1ccccc1` (some centres undefined), the Activity in the assay on Rattus norvegicus [1] was 124.5%. In addition, the IC50 result in the assay on MCF7 and in the assay with MDA-MB-231 was “Not Active” in each case. In addition, in the assay with Rattus norvegicus [2], the inhibition in vivo at 10 mg/kg is 29%.

Consider `Oc1ccc([C@H]2c3ccccc3O[C@@H](c3ccc(O)cc3)[C@@H]2c2ccccc2)cc1`, for which the Activity in the assay with Rattus norvegicus [1] was 142.9%. In the assay on HEK293, this compound showed a negative-log IC50 (pIC50) below 3.30. In addition, the IC50 result in the assay on MCF7 and in the assay on MDA-MB-231 was “Not Active” each time. For the same compound, the inhibition in vivo at 10 mg/kg in the assay with Rattus norvegicus [2] was 21.2%.

For the compound `CC(=O)Oc1ccc([C@@H]2Oc3ccccc3[C@H](c3ccc(OCCN4CCCCC4)cc3)[C@H]2c2ccccc2)cc1`, the Activity with Rattus norvegicus [1] is recorded as 171.4%. Also, the pIC50 is 4.53 in the assay with HEK293, 4.77 with MCF7 and 4.85 with MDA-MB-231. For the same compound, the inhibition in vivo at 10 mg/kg in the assay on Rattus norvegicus [2] came to 51.4%.

For the compound `CC(=O)Oc1ccc([C@@H]2Oc3ccccc3[C@H](c3ccc(OCCN4CCCCCC4)cc3)[C@H]2c2ccccc2)cc1`, the Activity in the assay on Rattus norvegicus [1] is 108.3%. Also, the negative-log IC50 (pIC50) with HEK293 is 4.05. Besides, the IC50 entry with MCF7 and with MDA-MB-231 was “Not Active” each time. The inhibition in vivo at 10 mg/kg with Rattus norvegicus [2] came to 30.6%.

With `CC(C)N(CCOc1ccc([C@H]2c3ccccc3O[C@@H](c3ccc(O)cc3)[C@@H]2c2ccccc2)cc1)C(C)C`, in the assay on Rattus norvegicus [1], the Activity is listed as 225%. In addition, the pIC50 in the assay on HEK293 is 4.69; with MCF7 it was 5.16; with MDA-MB-231, 5.13. Further, the inhibition in vivo at 10 mg/kg in the assay on Rattus norvegicus [2] is 69%.

As for `COc1ccc2c(c1)OC(C)(C)C(c1ccccc1)C2c1ccc(OCCN2CCCC2)cc1` (centres undefined) [ORMELOXIFENE], the Activity in the assay with Rattus norvegicus [1] was 164.3%. The inhibition in vivo at 10 mg/kg with Rattus norvegicus [2] came out at 77.9%.

With `CC/C(=C(\c1ccccc1)c1ccc(OCCN(C)C)cc1)c1ccccc1` [TAMOXIFEN], the Activity in the assay on Rattus norvegicus [1] is 208.8%. Also, the negative logarithm of the IC50 (pIC50) was 5.12 in the assay on MCF7 and 5.01 in the assay with MDA-MB-231. Besides, in the assay with Rattus norvegicus [2], the inhibition in vivo at 10 mg/kg worked out at 27.4%.
